This is an account of results in article PMC7115615 (European Journal of Medicinal Chemistry, 2013).

Like-named read-outs stand apart in the source and are kept apart here.

Series [1] deals with panel of approximately sixty human tumor cell lines. Put plainly: NCI one-dose primary anticancer assay. Type of series: cell-based. As to conditions: for anticancer activity in words / number of cell lines against which the compound was effective: 1 dose 10 μM; for activity at 10 µM: Homo sapiens, 60 cell, 48 h. The essentials:
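NCI DTP single-dose screen on approximately sixty human tumor cell lines from nine cancer types. Test compound added at 10⁻⁵ M and cultures incubated 48 h. End point by sulforhodamine B protein staining, read spectrophotometrically. Result expressed as percent growth of treated cells relative to untreated control cells.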

For series [2], the system named is four strains of influenza virus. Put plainly: Primary antiviral assay, influenza strains taken together. Type of series: cell-based.
Series [3] deals with Flu A (H5N1) Duck/MN/1525/81. Type of series: cell-based.
A further series relates to SARS CoV Urbani. Put plainly: microbe, parasite or virus in culture. Type of series: cell-based, SARS coronavirus. The note with it: for EC50: Severe acute respiratory syndrome coronavirus.
Another series concerns MOLT-4. Put plainly: NCI five-dose anticancer assay. Type of series: cell-based, human. The note with it: MOLT-4, Leukemia; 48 h. The essentials: (§1)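 Approximately sixty human tumor cell lines from nine cancer types, tested by the NCI DTP protocol. Test compound given at five 10-fold dilutions (100, 10, 1, 0.1, 0.01 μM) with 48 h continuous exposure. SRB protein staining read spectrophotometrically at time zero, in untreated control and in treated wells. […] MG_MID averages each parameter over all cell lines.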

Another series deals with HS 578T. Put plainly: NCI five-dose anticancer assay. Type of series: cell-based, human. The note with it: Breast cancer, 48 h. The essentials:
as §1

Series [4] deals with Leukemia subpanel tumor cell lines. Put plainly: NCI five-dose anticancer assay. The note with it: for GI50: Homo sapiens; for TGI: Leukemia subpanel average, five concentrations. Type of series: cell-based, human. In outline:
as §1

In the next series the test system is Melanoma cell lines. Put plainly: NCI five-dose anticancer assay. The series is classed as cell-based, human. The note with it: 48 h; for GI50: Homo sapiens; for TGI: Melanoma subpanel average, five concentrations. The essentials:
as §1

For the next series, the system named is Renal cancer cell lines. Put plainly: NCI five-dose anticancer assay. The series is classed as cell-based, human. As to conditions: 48 h; for GI50: Homo sapiens; for TGI: Renal cancer subpanel average, five concentrations. The essentials:
as §1

The subject of series [5] is Ovarian cancer cell lines. Put plainly: NCI five-dose anticancer assay. The series is classed as cell-based, human. The note with it: 48 h; for GI50: Homo sapiens; for TGI: Ovarian cancer subpanel average, five concentrations. In outline:
as §1

The subject of a further series is CNS cancer cell lines. Put plainly: NCI five-dose anticancer assay. Type of series: cell-based, human. The note with it: 48 h; for TGI: CNS cancer subpanel average, five concentrations; for GI50: Homo sapiens. The essentials: as §1
The subject of a further series is Breast cancer cell lines. Put plainly: NCI five-dose anticancer assay. Type of series: cell-based, human. The note with it: 48 h; for TGI: Breast cancer subpanel average, five concentrations. The essentials: as §1
Another series deals with Colon cancer cell lines. Put plainly: NCI five-dose anticancer assay. The series is classed as cell-based, human. The note with it: 48 h; for TGI: Colon cancer subpanel average, five concentrations; for GI50: Homo sapiens. In outline: as §1
Series [6] relates to NSC lung cancer cell lines. Put plainly: NCI five-dose anticancer assay. The series is classed as cell-based, human. As to conditions: 48 h; for GI50: Homo sapiens; for TGI: NSC lung cancer subpanel average, five concentrations. In outline:
as §1

Series [7] relates to Prostate cancer cell lines. Put plainly: NCI five-dose anticancer assay. Type of series: cell-based. As to conditions: Homo sapiens, 48 h. The essentials:
as §1

Series [8] has as its system panel of approximately sixty tumor cell lines. Put plainly: NCI five-dose anticancer assay. Type of series: cell-based. The note with it: Homo sapiens, read-out: GI50 MG_MID. In outline: as §1
Series [9] concerns respiratory viruses panel (Flu A (H1N1), Flu A (H3N2), Flu A (H5N1), Flu B, SARS CoV). Type of series: cell-based.
In another series the test system is Flu B Florida/4/2006. Put plainly: Primary antiviral assay. Type of series: cell-based.
Series [10] has as its system Flu A (H3N2) Perth/16/2009. Put plainly: Primary antiviral assay. Type of series: cell-based.
The test system of series [11] is Flu A (H1N1) California/07/2009. Put plainly: Primary antiviral assay. Type of series: cell-based.
Where [12] appears, read: 50% effective (virus-inhibitory) concentration.

For orientation: EC50 means the concentration giving half of the maximal effect. One may read the TGI as the concentration at which net growth stops. High values mean lower sensitivity of the cells, low ones greater sensitivity of the cells. The term GI50 denotes the concentration that inhibits growth by half.

As to `COc1ccc(C2CC(c3ccc4ccccc4c3)=NN2C2SC(=O)N(CC(=O)Nc3ccc(C)cc3)C2=O)cc1` (centres unmarked) [2a, 2-{5-[5-(4-Methoxyphenyl)-3-naphthalen-2-yl-4,5-dihydropyrazol-1-yl]-2,4-dioxothiazolidin-3-yl}-N-p-tolylacetamide], the “anticancer activity in words” value in series [1] was “did not show any activity”. Also, the activity at 10 µM in series [1] (read-out: Mean growth %) was 99.2%; in series [1] (read-out: Range of growth %) it was 76.6 to 114%. The “activity against other influenza strains, in words” value in [2] is “did not have significant activity”. Further, the SI in series [3] is listed as over 16.3; with SARS CoV Urbani, 0. In the series on SARS CoV Urbani, the EC50 is over 313 µM.

Regarding `O=C1NC(=O)C(N2N=C(c3ccc4ccccc4c3)CC2c2ccc(Cl)cc2)S1` (centres unmarked) [1b, 5-[5-(4-Chlorophenyl)-3-naphthalen-2-yl-4,5-dihydropyrazol-1-yl]-thiazolidine-2,4-dione], in series [1], the “anticancer activity in words” value is recorded as “did not show any activity”. In addition, the activity at 10 µM was 105% in series [1] (read-out: Mean growth %) and 74.9 to 170% in series [1] (read-out: Range of growth %). In the series with SARS CoV Urbani, this compound yielded an SI of 0. This compound also came in with an EC50 with SARS CoV Urbani of over 23.2 µM.

As to `COc1ccc(C2CC(c3ccc4ccccc4c3)=NN2C2SC(=O)NC2=O)cc1` (centres unmarked) [1a, 5-[5-(4-Methoxyphenyl)-3-naphthalen-2-yl-4,5-dihydropyrazol-1-yl]-thiazolidine-2,4-dione], the “anticancer activity in words” value in [1] is recorded as “did not show any activity”. Further, the activity at 10 µM in series [1] (read-out: Mean growth %) came to 102%. In addition, the activity at 10 µM in series [1] (read-out: Range of growth %) was in the range of 77.5 to 114%. In the series on SARS CoV Urbani, the SI is 0 and the EC50 is over 23.5 µM.

For the compound `Cc1ccc(NC(=O)CN2C(=O)SC(N3N=C(c4ccc5ccccc5c4)CC3c3ccc(Cl)cc3)C2=O)cc1` (centres unmarked) [2b, 2-{5-[5-(4-Chlorophenyl)-3-naphthalen-2-yl-4,5-dihydropyrazol-1-yl]-2,4-dioxothiazolidin-3-yl}-N-p-tolylacetamide], in the series on SARS CoV Urbani, the SI stood at 0 and the EC50 was over 351 µM.

`O=C1NC(=O)/C(=C/C(=O)N2N=C(c3ccc4ccccc4c3)CC2c2ccc(Cl)cc2)S1` (centres unmarked) [4f, 5-{2-[5-(4-Chlorophenyl)-3-naphthalen-2-yl-4,5-dihydropyrazol-1-yl]-2-oxoethylidene}-thiazolidine-2,4-dione]: the TGI in the series with MOLT-4 was 7.41 µM; in the series on HS 578T, 8.26 µM; in [4] (48 h), 7.38 µM; with Melanoma cell lines, 45.88 µM; with Renal cancer cell lines, 53.25 µM; in [5], 79.83 µM. Further, the TGI in the series on CNS cancer cell lines stood at 31.99 µM; with Breast cancer cell lines, 15.85 µM; in the series on Colon cancer cell lines, 63.20 µM; in series [6], 61.59 µM. Also, the GI50 in [4] (read-out: GI50 values range) was 1.64 to 3.2 µM; in the series with Melanoma cell lines, 4.08 µM; in the series on Renal cancer cell lines, 4.66 µM; in [5], 9.79 µM; in the series with CNS cancer cell lines, 4.09 µM; in the series with Colon cancer cell lines it was 3.53 µM. Moreover, the GI50 was 3.52 µM in series [6], 4.61 µM in series [7] and 4.38 µM in series [8]. For the same compound, in series [1], the “number of cell lines against which the compound was effective” value turned out to be 18 cell lines. For the same compound, the activity at 10 µM was 51% in series [1] (read-out: Mean growth %) and -5.27 to 109% in [1] (read-out: Range of growth %).

For the compound `COc1ccc(C2=NN(C(=O)/C=C3\SC(=O)NC3=O)C(c3ccccc3O)C2)cc1` (centres unmarked) [4d, 5-{2-[5-(2-Hydroxyphenyl)-3-(4-methoxyphenyl)-4,5-dihydropyrazol-1-yl]-2-oxoethylidene}-thiazolidine-2,4-dione], the GI50 in series [4] (48 h) is 3.28 µM; in series [4] (read-out: GI50 values range), 2.12 to 4.58 µM; in the series with Melanoma cell lines, 8.07 µM; with Renal cancer cell lines, 8.13 µM; in series [5], 11.4 µM; with CNS cancer cell lines it was 7.57 µM. The GI50 is 6.5 µM with Breast cancer cell lines (Homo sapiens), 5.73 µM in the series with Colon cancer cell lines, 7.91 µM in [6] and 7.02 µM in series [8]. For the same compound, the TGI in series [4] (48 h) came out at 25.31 µM; with Melanoma cell lines, 28.21 µM; with Renal cancer cell lines, 44.04 µM; in [5], 79.20 µM; in the series with CNS cancer cell lines, 24.10 µM; in the series with Breast cancer cell lines, 47.30 µM. The results for the concentration for total growth inhibition (TGI) (in the series with Colon cancer cell lines; in [6]) were 21.01 µM and 42.06 µM, respectively. Besides, the “number of cell lines against which the compound was effective” value in [1] was found to be 12 cell lines. For the same compound, the activity at 10 µM in series [1] (read-out: Mean growth %) was 60.1%; in series [1] (read-out: Range of growth %) it was -27.3 to 160%.

Regarding `NC(=O)c1ncn([C@@H]2O[C@H](CO)[C@@H](O)[C@H]2O)n1` [Ribavirin], the “activity of positive controls, in words” value in series [9] is listed as “active as expected”. The same compound displayed a CC50 in the series “in vitro” of over 348 µM.

For the compound “oseltamivir carboxylate [Oseltamirvir-carboxylate]”, the EC50 in the series with Flu B Florida/4/2006 (setting [12]) worked out at 3.52 µM; in [10] (setting [12]) it was 3.06 µM; in [11] (setting [12]) it was 19 µM; in [3] it was 0.11 µM. In addition, the SI in the series with Flu B Florida/4/2006 ([…]) was over 10; in series [10] ([…]), over 11; in [11] ([…]), over 1.9; in series [3] it was over 326. This compound showed a CC50 with uninfected cells of over 35.2 µM. In addition, the “activity of positive controls, in words” value in [9] is “active as expected”.
